A short description of experiment [1]: RPL19A-GFP modulators, yeast TOR pathway, confirmation, cell-based, S. cerevisiae, flow cytometry, cherry picks, mother/daughter gates (AID 2270;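 active means GFP response below 50% of the DMSO control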). To be noted: S. cerevisiae RPL19A-GFP strain, 3 h, at 10 µM, stronger effect = lower value, 100 = same GFP as DMSO wells.
Experiment [2] in a line: LAP4-GFP expression modulators in yeast, confirmation, cell-based, cherry picks, flow cytometry, mother/daughter gates (AID 2271;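 active means GFP response above 150% of the DMSO control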;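 further: ratio of sample to DMSO plate mean so 100% equals DMSO level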). As to conditions: S. cerevisiae LAP4-GFP strain, 3 h, at 10 µM, stronger effect = higher value, 100 means same as DMSO control. The method, boiled down:
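material = Alexa 633-stained baker's yeast GFP-fusion strain | amount = 0.2 OD600 cells | schedule = 30 °C, 3 h compound incubation, rotating | signal = GFP by flow cytometry | measure = per-gate (all, mother, daughter) GFP response vs DMSO | controls = positive rapamycin (400 ng/mL), negative DMSO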
(In flow cytometry, cells or beads pass a laser one at a time.)

The nature of experiment [3]: modulators of MEP2-GFP levels in yeast, confirmation, S. cerevisiae, flow cytometry GFP, cherry picks (AID 2272;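 active means GFP response above 150% of the DMSO control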;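 further: ratio of well signal to plate DMSO mean so 100% equals DMSO level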). As to conditions: S. cerevisiae MEP2-GFP strain, 3 h, at 10 µM, stronger effect = higher value.
A short description of experiment [4]: AGP1-GFP expression modulators, hit retest, confirmation, cell-based, flow cytometry, S. cerevisiae, cherry picks (AID 2273).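 Further: median GFP channel fluorescence over the whole cell population gate.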 To be noted: S. cerevisiae AGP1-GFP strain, 3 h, at 10 µM.
A short description of experiment [5]: modulators of CIT2-GFP expression in yeast, confirmation, S. cerevisiae, GFP fusion, cherry picks, mother/daughter gates (AID 2274). To be noted: S. cerevisiae CIT2-GFP strain, flow cytometry, 3 h, at 10 µM, stronger effect = higher value.
Where [6] appears, read: measured here: daughter cell gate.
Where [7] appears, read: measured here: mother cell gate.
Where [8] appears, read: measured here: daughter cell gate response.
Where [9] appears, read: measured here: mother cell gate response.

The source made the active and inactive calls.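 How the source made its calls, unless noted: active means GFP response above 150% of the DMSO level; inconclusive means fewer than 70 events counted for a yeast strain; inactive means the rest.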

For `CCc1cccc2sc(N3CCN(C(=O)c4ccc([N+](=O)[O-])o4)CC3)nc12`, the GFP response vs DMSO in experiment [1] was 82.5% (inactive); in experiment [1] (setting [6]), 85.9%; in experiment [1] (setting [7]) it was 70.2%; in experiment [3] it was 172% (inactive). Also, the GFP response relative to DMSO in experiment [2] is 251% (active); in experiment [2] (setting [8]) it was 125%; in experiment [2] (setting [9]) it was 222%. Moreover, the GFP response, % of DMSO in experiment [4] was 108% (inactive); in experiment [5] it was 108% (inactive); in experiment [5] (setting [6]), 99.3%; in experiment [5] (setting [7]) it was 102%.
For the compound `O=C(Nc1nnc(-c2ccc(F)cc2)o1)c1cccc([N+](=O)[O-])c1`, the GFP response vs DMSO in experiment [1] was 102% (inactive); in experiment [1] (setting [6]), 97%; in experiment [1] (setting [7]), 101%; in experiment [3], 110% (inactive). In addition, the GFP response relative to DMSO in experiment [2] is 157% (active); in experiment [2] (setting [8]) it was 169%; in experiment [2] (setting [9]), 152%. For the same compound, the GFP response, % of DMSO in experiment [4] is 97% (inactive); in experiment [5] it was 101% (inactive); in experiment [5] (setting [6]), 103%; in experiment [5] (setting [7]), 99.3%.
Take `O=C(Nc1cc(Sc2ccccn2)cc([N+](=O)[O-])c1)c1cccc(F)c1`: the GFP response vs DMSO in experiment [1] is 96.9% (inactive); in experiment [1] (setting [6]), 96.1%; in experiment [1] (setting [7]), 95.9%; in experiment [3], 106% (inactive). The figures for the GFP response relative to DMSO in experiment [2], in experiment [2] (setting [8]) and in experiment [2] (setting [9]) were 101% (inactive), 96% and 102%, respectively. Moreover, the GFP response, % of DMSO in experiment [4] was 95.7% (inactive); in experiment [5], 97.2% (inactive); in experiment [5] (setting [6]), 95.8%; in experiment [5] (setting [7]), 94.9%.
As for `O=C(CCC(F)(F)F)N1CCC(CO)(CCc2ccccc2)CC1`, the GFP response vs DMSO in experiment [1] is 102% (inactive); in experiment [1] (setting [6]), 99.8%; in experiment [1] (setting [7]), 102%; in experiment [3], 102% (inactive). The GFP response relative to DMSO in experiment [2] is 91.4% (inactive); in experiment [2] (setting [8]) it was 95.6%; in experiment [2] (setting [9]), 92.1%. In addition, the GFP response, % of DMSO in experiment [4] is 101% (inactive); in experiment [5], 107% (inactive); in experiment [5] (setting [6]) it was 106%; in experiment [5] (setting [7]), 106%.
As for `CS(=O)(=O)N1N=C(c2ccco2)CC1c1ccccc1` (stereo not drawn), the GFP response vs DMSO in experiment [1] was 100% (inactive); in experiment [1] (setting [6]), 101%; in experiment [1] (setting [7]), 99.9%; in experiment [3], 99% (inactive). Also, the GFP response relative to DMSO in experiment [2] was 102% (inactive); in experiment [2] (setting [8]), 102%; in experiment [2] (setting [9]) it was 100%. Moreover, the GFP response, % of DMSO is 105% (inactive) in experiment [4], 106% (inactive) in experiment [5], 105% in experiment [5] (setting [6]) and 103% in experiment [5] (setting [7]).
Take `CCOC(=O)c1sc(Nc2nc3c(OC)cccc3s2)nc1C`: the GFP response vs DMSO is 103% (inactive) in experiment [1], 77.4% in experiment [1] (setting [6]), 69% in experiment [1] (setting [7]) and 112% (inactive) in experiment [3]. For the same compound, the values for the GFP response relative to DMSO in experiment [2], in experiment [2] (setting [8]) and in experiment [2] (setting [9]) were 97% (inactive), 94.2% and 92%, respectively. In addition, the GFP response, % of DMSO in experiment [4] is 106% (inactive); in experiment [5], 100% (inactive); in experiment [5] (setting [6]), 90.2%; in experiment [5] (setting [7]) it was 90.7%.
Regarding `Cc1ccc(-n2nc(C)c3c(C)c(CCC(=O)O)c(C)nc32)cc1`, the GFP response vs DMSO in experiment [1] is 102% (inactive); in experiment [1] (setting [6]), 100%; in experiment [1] (setting [7]), 103%; in experiment [3] it was 96.8% (inactive). Further, the GFP response relative to DMSO is 101% (inactive) in experiment [2], 101% in experiment [2] (setting [8]) and 100% in experiment [2] (setting [9]). In addition, the GFP response, % of DMSO in experiment [4] was 100% (inactive); in experiment [5] it was 102% (inactive); in experiment [5] (setting [6]), 101%; in experiment [5] (setting [7]), 102%.
With `Cc1cc(NCCN2CCOCC2)n2ncc(-c3ccccc3)c2n1`, the GFP response vs DMSO is 99.6% (inactive) in experiment [1], 99.8% in experiment [1] (setting [6]), 99.4% in experiment [1] (setting [7]) and 103% (inactive) in experiment [3]. For the same compound, the GFP response relative to DMSO in experiment [2] is 107% (inactive); in experiment [2] (setting [8]), 110%; in experiment [2] (setting [9]), 107%. Further, the GFP response, % of DMSO in experiment [4] was 89.3% (inactive); in experiment [5] it was 103% (inactive); in experiment [5] (setting [6]), 99.3%; in experiment [5] (setting [7]) it was 104%.
Turning to `O=C(CSc1ccc(-c2ccccn2)nn1)N1CCCCC1`, the GFP response vs DMSO in experiment [1] was 99.9% (inactive); in experiment [1] (setting [6]), 100%; in experiment [1] (setting [7]), 99%; in experiment [3], 99.5% (inactive). Moreover, the GFP response relative to DMSO in experiment [2] is 101% (inactive); in experiment [2] (setting [8]) it was 101%; in experiment [2] (setting [9]), 101%. The GFP response, % of DMSO in experiment [4] was 103% (inactive); in experiment [5], 99.3% (inactive); in experiment [5] (setting [6]), 100%; in experiment [5] (setting [7]) it was 96.8%.
With `CCOc1ccc(/C=C2\N=C(c3cccs3)OC2=O)cc1OC`, the GFP response vs DMSO in experiment [1] is 95% (inactive); in experiment [1] (setting [6]), 95.2%; in experiment [1] (setting [7]), 93.9%; in experiment [3] it was 101% (inactive). Also, the GFP response relative to DMSO in experiment [2] was 98.2% (inactive); in experiment [2] (setting [8]) it was 97.5%; in experiment [2] (setting [9]), 99.4%. Besides, the GFP response, % of DMSO in experiment [4] was 94.5% (inactive); in experiment [5], 97.3% (inactive); in experiment [5] (setting [6]) it was 95.6%; in experiment [5] (setting [7]) it was 98.1%.
`O=[N+]([O-])c1cnc(Sc2ccncn2)s1`: the GFP response vs DMSO in experiment [1] is 102% (inactive); in experiment [1] (setting [6]), 105%; in experiment [1] (setting [7]) it was 99.2%; in experiment [3] it was 141% (inactive). In addition, the GFP response relative to DMSO in experiment [2] is 166% (active); in experiment [2] (setting [8]), 148%; in experiment [2] (setting [9]), 182%. Besides, the GFP response, % of DMSO in experiment [4] was 111% (inactive); in experiment [5] it was 113% (inactive); in experiment [5] (setting [6]), 124%; in experiment [5] (setting [7]), 102%.
Take `COc1ccc(C(=O)/C=C2/C(=O)Nc3ccccc32)c(OC)c1`: the GFP response vs DMSO in experiment [1] was 99.5% (inactive); in experiment [1] (setting [6]), 96.7%; in experiment [1] (setting [7]) it was 95.2%; in experiment [3], 97.8% (inactive). Further, the GFP response relative to DMSO in experiment [2] was 136% (inactive); in experiment [2] (setting [8]), 123%; in experiment [2] (setting [9]) it was 139%. Further, the GFP response, % of DMSO in experiment [4] is 99.2% (inactive); in experiment [5], 82.2% (inactive); in experiment [5] (setting [6]) it was 83.4%; in experiment [5] (setting [7]), 77.3%.
With `Cc1nn(C)cc1C(C)NC(=O)c1cc(COc2ccc(F)c(F)c2)on1` (stereo not drawn), the GFP response vs DMSO in experiment [1] was 101% (inactive); in experiment [1] (setting [6]), 100%; in experiment [1] (setting [7]), 102%; in experiment [3] it was 100% (inactive). Besides, the results for the GFP response relative to DMSO in experiment [2], in experiment [2] (setting [8]) and in experiment [2] (setting [9]) were 93.8% (inactive), 94.1% and 96.2%, respectively. The GFP response, % of DMSO in experiment [4] is 93.7% (inactive); in experiment [5] it was 97.8% (inactive); in experiment [5] (setting [6]), 98.1%; in experiment [5] (setting [7]) it was 97.7%.

Values taken from PubChem BioAssay.
